“And” between values parts separate entries of the source, which are not always exact repeats. Equal values may be shown once.
System: HEK-293T
Test: Multiplex assay against HEK293T
Assay type: toxicity, cell-based
Settings: human
How it was run: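 Live cells were stained at seeding with Hoechst33342, BioTracker Green Microtubule Cytoskeleton Dye, MitoTracker Red and Annexin V Alexa Fluor 680, then imaged on a CQ1 microscope at 37°C and 5% CO2 after compound addition. CellPathfinder machine-learning gating split cells into Hoechst high-intensity objects or normal cells. Normal cells were split into healthy, pyknosed or fragmented nuclei, and pyknosed cells into mitotic or apoptotic. Tubulin, mitochondrial-mass and membrane-permeability phenotypes are per cents of healthy-nucleus cells.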

[1] = 12 h, 1 µM, compound concentration 1 uM
[2] = 12 h, 10 µM, compound concentration 10 uM
[3] = 24 h, 1 µM, compound concentration 1 uM
[4] = 24 h, 10 µM, compound concentration 10 uM
[5] = 48 h, 1 µM, compound concentration 1 uM
[6] = 48 h, 10 µM, compound concentration 10 uM

## CC[C@H]1OC(=O)[C@H](C)[C@@H](O[C@H]2C[C@@](C)(OC)[C@@H](O)[C@H](C)O2)[C@H](C)[C@@H](O[C@@H]2O[C@H](C)C[C@H](N(C)C)[C@H]2O)[C@@]2(C)CC(C)=C(O2)[C@H](C)[C@@H](O)[C@]1(C)O
[1]
  Population Apoptotic (%): 35% and 45%
  Population Fragmented Nuclei (%): 8% and 3%
  Population Healthy Nuclei (%): 74% and 84%
  Population Hoechst High Intensity Objects (%): 6% and 7%
  Population Membrane Permeable-Phenotype (%): 0%
  Population Mitochondria Different-Phenotype (%): 56% and 72%
  Population Mitotic Cells (%): 64% and 54%
  Population Normal (%): 93% and 92%
  Population Pyknosed Nuclei (%): 17% and 11%
  Population Tubulin-Different-Phenotype (%): 41% and 27%
  Total Cell Count: 367 and 300
[2]
  Population Apoptotic (%): 55% and 56%
  Population Fragmented Nuclei (%): 8% and 11%
  Population Healthy Nuclei (%): 71% and 72%
  Population Hoechst High Intensity Objects (%): 13% and 10%
  Population Membrane Permeable-Phenotype (%): 0%
  Population Mitochondria Different-Phenotype (%): 87% and 91%
  Population Mitotic Cells (%): 44% and 43%
  Population Normal (%): 86% and 89%
  Population Pyknosed Nuclei (%): 19% and 16%
  Population Tubulin-Different-Phenotype (%): 76% and 77%
  Total Cell Count: 383 and 217
[3]
  Population Apoptotic (%): 20% and 35%
  Population Fragmented Nuclei (%): 8%
  Population Healthy Nuclei (%): 78%
  Population Hoechst High Intensity Objects (%): 3% and 6%
  Population Membrane Permeable-Phenotype (%): 0%
  Population Mitochondria Different-Phenotype (%): 35% and 49%
  Population Mitotic Cells (%): 79% and 64%
  Population Normal (%): 96% and 93%
  Population Pyknosed Nuclei (%): 13% and 12%
  Population Tubulin-Different-Phenotype (%): 24% and 22%
  Total Cell Count: 493 and 371
[4]
  Population Apoptotic (%): 42% and 70%
  Population Fragmented Nuclei (%): 9% and 10%
  Population Healthy Nuclei (%): 75% and 71%
  Population Hoechst High Intensity Objects (%): 11% and 10%
  Population Membrane Permeable-Phenotype (%): 0%
  Population Mitochondria Different-Phenotype (%): 74% and 87%
  Population Mitotic Cells (%): 57% and 29%
  Population Normal (%): 88% and 89%
  Population Pyknosed Nuclei (%): 15% and 18%
  Population Tubulin-Different-Phenotype (%): 75% and 80%
  Total Cell Count: 499 and 254
[5]
  Population Apoptotic (%): 30% and 21%
  Population Fragmented Nuclei (%): 12%
  Population Healthy Nuclei (%): 76% and 78%
  Population Hoechst High Intensity Objects (%): 8% and 6%
  Population Membrane Permeable-Phenotype (%): 0%
  Population Mitochondria Different-Phenotype (%): 28% and 34%
  Population Mitotic Cells (%): 69% and 78%
  Population Normal (%): 91% and 93%
  Population Pyknosed Nuclei (%): 11% and 9%
  Population Tubulin-Different-Phenotype (%): 21% and 20%
  Total Cell Count: 718 and 584
[6]
  Population Apoptotic (%): 50% and 53%
  Population Fragmented Nuclei (%): 12%
  Population Healthy Nuclei (%): 74% and 75%
  Population Hoechst High Intensity Objects (%): 10% and 12%
  Population Membrane Permeable-Phenotype (%): 1% and 0%
  Population Mitochondria Different-Phenotype (%): 61% and 84%
  Population Mitotic Cells (%): 50% and 46%
  Population Normal (%): 89% and 87%
  Population Pyknosed Nuclei (%): 12% and 11%
  Population Tubulin-Different-Phenotype (%): 56% and 73%
  Total Cell Count: 671 and 300

Reference: ChEMBL document CHEMBL5724801, “EUbOPEN Chemogenomics Library - Multiplex” (2024)
